Measurements from ChEMBL document CHEMBL1126594, “Studies directed toward the design of orally active renin inhibitors. 1. Some factors influencing the absorption of small peptides” (J Med Chem, 1993).

Tests used:
[1] = Plasma level by the renin inhibition assay from samples taken at 10 minutes from portal circulation by administering 10 mg/kg intraduodenally to the rat
[2] = Plasma level by the renin inhibition assay from samples taken at 10 minutes from systemic circulation by administering 10 mg/kg intraduodenally to the rat
[3] = Plasma level by the renin inhibition assay from samples taken at 30 minutes from portal circulation by administering 10 mg/kg intraduodenally to the rat
[4] = Plasma level by the renin inhibition assay from samples taken at 30 minutes from systemic circulation by administering 10 mg/kg intraduodenally to the rat
Renin = molecular target: T1, Renin (Homo sapiens, UniProt P00797); test: Inhibition of human plasma renin at pH 7.4; format: cell-free
T1 sequence (P00797 whole entry): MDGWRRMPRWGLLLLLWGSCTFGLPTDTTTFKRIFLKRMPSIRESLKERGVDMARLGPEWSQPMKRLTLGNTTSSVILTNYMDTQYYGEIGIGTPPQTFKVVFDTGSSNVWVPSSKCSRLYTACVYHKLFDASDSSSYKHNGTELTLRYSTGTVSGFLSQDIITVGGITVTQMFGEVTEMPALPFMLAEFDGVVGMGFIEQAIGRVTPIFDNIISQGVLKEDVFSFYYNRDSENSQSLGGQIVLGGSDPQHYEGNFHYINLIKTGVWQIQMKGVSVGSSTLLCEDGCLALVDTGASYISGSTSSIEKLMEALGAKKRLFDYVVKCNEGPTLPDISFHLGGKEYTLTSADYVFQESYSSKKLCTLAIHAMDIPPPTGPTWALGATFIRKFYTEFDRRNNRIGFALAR
In short: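 Human plasma renin, pH 7.4; IC50 determined by the previously described method.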

[5] = Partition coefficient (logD7.4); settings: octanol/water, pH 7.4
[6] = Integrated area under the plasma drug level-time curve after intraduodenal administration at a dose 10 mg/kg from portal circulation in salt-depleted cynomolgus monkeys using HPLC assay; format: ADME, organism-based, Macaca fascicularis; set-up: dose 10 mg/kg, route intraduodenal; settings: cynomolgus monkey
In short: (§1)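 Salt-depleted cynomolgus monkeys, anesthetized, n = 4; 10 mg/kg intraduodenal in ethanol/HCl (110 mol %) diluted with aqueous hydroxypropyl methylcellulose (25% ethanol final, 10 mg/mL). 5-h experiment, systemic and portal sampling. Plasma (0.40 mL) mixed with 10% Na2CO3, extracted with ethyl acetate, assayed by HPLC; recoveries 75-85%. AUC as ng h/mL; mean ± SEM.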

[7] = Integrated area under the plasma drug level-time curve after intraduodenal administration at a dose 10 mg/kg from systemic circulation in salt-depleted cynomolgus monkeys using HPLC assay; format: ADME, organism-based, Macaca fascicularis; set-up: dose 10 mg/kg, route intraduodenal; settings: cynomolgus monkey; in short: as §1
[8] = Peak plasma drug level after intraduodenal administration at a dose 10 mg/kg from portal circulation in salt-depleted cynomolgus monkeys using HPLC assay; format: ADME, organism-based, Macaca fascicularis; set-up: dose 10 mg/kg, route intraduodenal; settings: cynomolgus monkey, read-out: Activity; in short: as §1
[9] = Peak plasma drug level after intraduodenal administration at a dose 10 mg/kg from systemic circulation in salt-depleted cynomolgus monkeys using HPLC assay; format: ADME, organism-based, Macaca fascicularis; set-up: dose 10 mg/kg, route intraduodenal; settings: cynomolgus monkey, read-out: Activity; in short: as §1

Compound | concentration at 10 min [1] | concentration at 10 min [2] | concentration at 0.5 h [3] | concentration at 0.5 h [4] | IC50 (Renin) | logD [5] | AUC [6] | AUC [7] | Cmax [8] | Cmax [9]
CCN1C[C@@H]([C@H](O)[C@H](CC2CCCCC2)NC(=O)[C@H](Cc2c[nH]cn2)NC(=O)[C@H](Cc2ccc(OC)cc2)NC(=O)CC(C)(C)N)OC1=O | 140 ng/mL | 93 ng/mL | 250 ng/mL | 110 ng/mL | 17 nM |  |  |  |  | 
COc1ccc(C[C@H](NC(=O)N2CCN(C)CC2)C(=O)N[C@@H](Cc2cscn2)C(=O)N[C@@H](CC2CCCCC2)[C@@H](O)[C@@H](O)CC(C)C)cc1 |  |  |  |  | 120 nM |  |  |  |  | 
COc1ccc(C[C@H](NC(=O)C2CCN(C)CC2)C(=O)N[C@@H](Cc2cscn2)C(=O)N[C@@H](CC2CCCCC2)[C@@H](O)[C@@H](O)CC(C)C)cc1 | 1200 ng/mL | 160 ng/mL | 770 ng/mL | 90 ng/mL | 170 nM | 3.03 |  |  |  | 
COc1ccc(C[C@H](NC(=O)CC(C)(C)N)C(=O)N[C@@H](Cc2cnc[nH]2)C(=O)N[C@@H](CC2CCCCC2)[C@@H](O)[C@@H](O)CC(C)C)cc1 | 1100 ng/mL | 170 ng/mL | 540 ng/mL | 82 ng/mL |  |  |  |  |  | 
CCN1C[C@@H]([C@H](O)[C@H](CC2CCCCC2)NC(=O)[C@H](Cc2cc[nH]n2)NC(=O)[C@@H](CC(=O)N2CCOCC2)Cc2ccccc2)OC1=O | 28 ng/mL | 7 ng/mL | 58 ng/mL | 7 ng/mL |  | 2.49 |  |  |  | 
COc1ccc(C[C@H](NC(=O)CC(C)(C)N)C(=O)N[C@@H](Cc2cccs2)C(=O)N[C@@H](CC2CCCCC2)[C@@H](O)[C@@H](O)CC(C)C)cc1 | 23 ng/mL | 9 ng/mL | 23 ng/mL | 6 ng/mL | 85 nM |  |  |  |  | 
CCCC[C@H](NC(=O)[C@@H](CC(=O)N1CCN(C)CC1)Cc1ccccc1)C(=O)N[C@@H](CC1CCCCC1)[C@@H](O)[C@@H](O)CC(C)C | 3200 ng/mL | 260 ng/mL | 4600 ng/mL | 650 ng/mL | 25 nM | > 4.5 |  |  |  | 
CCN1C[C@@H]([C@H](O)[C@H](CC2CCCCC2)NC(=O)[C@H](Cc2cscn2)NC(=O)[C@@H](CC(=O)N2CCOCC2)Cc2ccccc2)OC1=O | 1900 ng/mL | 320 ng/mL | 1100 ng/mL | 300 ng/mL |  | 2.83 | 3800 ng·h/mL | 770 ng·h/mL | 3200 ng/mL | 360 ng/mL
COc1ccc(C[C@H](NC(=O)CC(C)(C)N)C(=O)N[C@@H](Cc2cscn2)C(=O)N[C@@H](CC2CCCCC2)[C@@H](O)[C@@H](O)CC(C)C)cc1 | 93 ng/mL | 17 ng/mL | 53 ng/mL | 13 ng/mL | 33 nM |  |  |  |  | 
CCN1C[C@@H]([C@H](O)[C@H](CC2CCCCC2)NC(=O)[C@H](Cc2cccs2)NC(=O)[C@H](Cc2ccc(OC)cc2)NC(=O)CC(C)(C)N)OC1=O | 13 ng/mL | 16 ng/mL | 45 ng/mL | 32 ng/mL | 69 nM |  |  |  |  | 
CCN1C[C@@H]([C@H](O)[C@H](CC2CCCCC2)NC(=O)[C@H](Cc2cscn2)NC(=O)[C@H](Cc2ccc(OC)cc2)NC(=O)CC(C)(C)N)OC1=O | 880 ng/mL | 83 ng/mL | 240 ng/mL | 24 ng/mL | 39 nM |  |  |  |  | 
CCN1C[C@@H]([C@H](O)[C@H](CC2CCCCC2)NC(=O)[C@H](Cc2cnc[nH]2)NC(=O)[C@@H](CC(=O)N2CCOCC2)Cc2ccccc2)OC1=O | 280 ng/mL | 55 ng/mL | 390 ng/mL | 34 ng/mL |  |  |  |  |  | 

Next, values leading:

concentration at 10 min [1] | concentration at 10 min [2] | concentration at 0.5 h [3] | concentration at 0.5 h [4] | IC50 (Renin) | logD [5] | AUC [6] | AUC [7] | Cmax [8] | Cmax [9] | Compound
67 ng/mL | 63 ng/mL | 30 ng/mL | 40 ng/mL | 5.4 nM | 1.66 |  |  |  |  | CC(C)C[C@H](O)[C@H](O)[C@H](CC1CCCCC1)NC(=O)[C@H](Cc1c[nH]cn1)NC(=O)[C@@H](CC(=O)N1CCN(C)CC1)Cc1ccccc1
3500 ng/mL | 340 ng/mL | 1400 ng/mL | 170 ng/mL | 88 nM | > 4.6 |  |  |  |  | CON(C)C[C@H](NC(=O)[C@@H](CC(=O)N1CCOCC1)Cc1ccccc1)C(=O)N[C@@H](CC1CCCCC1)[C@@H](O)[C@@H](O)CC(C)C
 |  |  |  | 210 nM |  |  |  |  |  | CC(C)C[C@H](O)[C@H](O)[C@H](CC1CCCCC1)NC(=O)[C@H](CN(C)C)NC(=O)[C@@H](CC(=O)N1CCOCC1)Cc1ccccc1
 |  |  |  | 93 nM | 3.79 |  |  |  |  | CC(C)C[C@H](O)[C@H](O)[C@H](CC1CCCCC1)NC(=O)[C@H](Cn1ccnc1)NC(=O)[C@@H](CC(=O)N1CCOCC1)Cc1ccccc1
190 ng/mL | 13 ng/mL | 170 ng/mL | 11 ng/mL | 1.6 nM | 3.51 |  |  |  |  | CC(C)C[C@H](O)[C@H](O)[C@H](CC1CCCCC1)NC(=O)[C@H](Cc1c[nH]cn1)NC(=O)[C@@H](CC(=O)N1CCOCC1)Cc1ccccc1
2000 ng/mL | 86 ng/mL | 2300 ng/mL | 140 ng/mL | 18 nM | 4.39 |  |  |  |  | CC(C)C[C@H](O)[C@H](O)[C@H](CC1CCCCC1)NC(=O)[C@H](Cn1cccn1)NC(=O)[C@@H](CC(=O)N1CCN(C)CC1)Cc1ccccc1
 |  |  |  | 11 nM | 4.1 |  |  |  |  | CC(C)C[C@H](O)[C@H](O)[C@H](CC1CCCCC1)NC(=O)[C@H](CN=[N+]=[N-])NC(=O)[C@@H](CC(=O)N1CCOCC1)Cc1ccccc1
4900 ng/mL | 470 ng/mL | 3300 ng/mL | 320 ng/mL | 110 nM | 3.71 |  |  |  |  | CC(C)C[C@H](O)[C@H](O)[C@H](CC1CCCCC1)NC(=O)[C@H](Cc1cn(C)cn1)NC(=O)[C@@H](CC(=O)N1CCOCC1)Cc1ccccc1
880 ng/mL | 380 ng/mL | 1200 ng/mL | 620 ng/mL | 37 nM |  |  |  |  |  | CC(C)C[C@H](NC(=O)[C@@H](CC(=O)N1CCN(C)CC1)Cc1ccccc1)C(=O)N[C@@H](CC1CCCCC1)[C@@H](O)[C@@H](O)CC(C)C
2600 ng/mL | 420 ng/mL | 3300 ng/mL | 890 ng/mL | 1600 nM |  |  |  |  |  | CC(C)C[C@H](O)[C@H](O)[C@H](CC1CCCCC1)NC(=O)[C@H](Cc1cscn1)NC(=O)[C@H](Cc1ccccc1)N1CCOCC1
2500 ng/mL | 190 ng/mL | 1800 ng/mL | 380 ng/mL | 25 nM | 3.91 |  |  |  |  | CC(C)C[C@H](O)[C@H](O)[C@H](CC1CCCCC1)NC(=O)[C@H](Cc1cscn1)NC(=O)[C@@H](CC(=O)CN1CCOCC1)Cc1ccccc1
 |  |  |  | 18 nM |  |  |  |  |  | CC(C)C[C@H](O)[C@H](O)[C@H](CC1CCCCC1)NC(=O)[C@H](Cc1cscn1)NC(=O)[C@@H](CC(=O)N1CCN(C)CC1)Cc1ccccc1
53 ng/mL | 21 ng/mL | 27 ng/mL | 22 ng/mL | 2.8 nM | 4.02 |  |  |  |  | CC(C)C[C@H](O)[C@H](O)[C@H](CC1CCCCC1)NC(=O)[C@H](Cc1ccn[nH]1)NC(=O)[C@@H](CC(=O)N1CCN(C)CC1)Cc1ccccc1
 |  |  |  | 110 nM |  |  |  |  |  | CC(C)C[C@H](O)[C@H](O)[C@H](CC1CCCCC1)NC(=O)[C@H](Cc1cccs1)NC(=O)[C@@H](CC(=O)N1CCN(C)CC1)Cc1ccccc1
 |  |  |  | 3.5 nM |  |  |  |  |  | CC(C)C[C@H](O)[C@H](O)[C@H](CC1CCCCC1)NC(=O)[C@H](Cc1ccn[nH]1)NC(=O)[C@@H](CC(=O)N1CCOCC1)Cc1ccccc1
